Shown are actives, neighbours in structure and some others; about 2.9% of the full set was active somewhere.
CHO parental Ca: signal in parental CHO cells, OX1R antagonist counter-screen. parental CHO-K1, ATP-induced calcium, Fluo-8 fluorescence. inhibition, % at 5.6 µM. 330,000 tested, 0.63% active. AID 463079;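 active means inhibition above that plate's mean sample inhibition plus 3 SD, cut at about 26% in these data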
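Material: parental CHO cells / Compound: single nominal dose of 5.6 µM per compound / Signal: Fluo-8 fluorescence / Replicates: singlicate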
CHO-K1 Ca ag: counter-screen for M1 agonists: effect in parental CHO-K1 cells | Fluo-8 calcium fluorescence; scaled to maximal ATP response, vehicle zero | activation, % at 3 µM | 360,000 tested, 0.48% active; in the data active means activation above about 15%;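 further: untransfected CHO-K1 host cells lacking M1 receptor as counterscreen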
M1 PAM parental: counter-screen for M1 PAMs: effect in parental CHO-K1 cells; activation, % at 3 µM; 360,000 tested, 0.02% active; ATP EC20, Fluo-8 calcium fluorescence; 0% at ATP EC20, 100% at ATP max; AID 602247;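 active means activation above the run cutoff, the mean activation of all test compounds plus 3 SD, cut at about 40% in these data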;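 further: peak over basal fluorescence ratio in a 140 s read after ATP addition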
CHO-K1 Ca antag: M1 antagonist counterscreen hit in parental CHO-K1 cells; ATP-induced calcium, Fluo-8 fluorescence; inhibition, % at 3 µM; 360,000 tested, 0.6% active; AID 602250;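 active means inhibition above a per-plate cutoff, the plate's mean sample inhibition plus 3 SD, cut at about 24% in these data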
OX1R antag-1: blocks the human orexin 1 receptor; CHO/OX1R cells, Fluo-8 calcium fluorescence, orexin A; 330,000 tested, 0.43% active; inhibition, % at 5 µM;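 active means inhibition above its plate's threshold, mean inhibition of all tested compounds on the plate plus 3 SD, cut at about 37% in these data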
Target sequence (O43613 whole entry, looked up): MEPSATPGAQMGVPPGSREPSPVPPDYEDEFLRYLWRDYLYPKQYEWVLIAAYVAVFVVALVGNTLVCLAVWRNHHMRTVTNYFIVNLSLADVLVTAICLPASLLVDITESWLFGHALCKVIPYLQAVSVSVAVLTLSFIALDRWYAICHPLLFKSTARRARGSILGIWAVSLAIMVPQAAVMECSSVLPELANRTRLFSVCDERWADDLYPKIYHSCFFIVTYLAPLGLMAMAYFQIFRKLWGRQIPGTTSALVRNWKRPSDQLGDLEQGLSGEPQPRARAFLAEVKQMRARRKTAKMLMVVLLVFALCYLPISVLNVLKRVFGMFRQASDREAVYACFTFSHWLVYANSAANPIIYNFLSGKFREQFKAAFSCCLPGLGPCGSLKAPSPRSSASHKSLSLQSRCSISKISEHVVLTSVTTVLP
OX1R antag-2: OX1R (human) antagonism | OX1R-expressing cells, FRET antagonist read-out | inhibition, % at 6.6 µM | 330,000 tested, 1.8% active | AID 485270; in the data active means inhibition mostly above about 38%, no sharp cut-off; inactive means mostly below about 40%
Of the large screens only hits and unclear results are named; the others gave an inactive call.

COc1ccc(C(=O)Oc2ccc3oc(=O)sc3c2)cc1	CHO parental Ca 57.0
CCOc1cc(/C=N\NC(=O)c2ccc(C)nc2)cc([N+](=O)[O-])c1O	none
O=C(Nc1ccncc1)c1cccc(S(=O)(=O)N2CCc3ccccc32)c1	CHO parental Ca 58.9, OX1R antag-1 48.2, OX1R antag-2 48.4
O=[N+]([O-])c1ccccc1/C=N\N1CCN(c2ccccc2)CC1	CHO-K1 Ca ag 27.8
c1ccc(Cn2c(NCc3ccco3)nc3ccccc32)cc1	CHO-K1 Ca antag 25.1
CN(C)c1ccc(/C=C/c2ccc3ccccc3[n+]2C)cc1	OX1R antag-2 162.7
COc1cc(S(=O)(=O)N2CCN(C)CC2)c(OC)cc1Cl	CHO-K1 Ca antag 23.9
O=C(Cc1ccc(Br)cc1)Nc1ncc([N+](=O)[O-])s1	CHO-K1 Ca ag 16, CHO-K1 Ca antag 24
O=C(NCCO)Nc1ccc2nc(-c3ccco3)c(-c3ccco3)nc2c1	OX1R antag-2 100 (no result: CHO-K1 Ca ag, M1 PAM parental, CHO-K1 Ca antag)
CC[C@]12c3[nH]c4ccc(OC)cc4c3CCN1C(=O)C(CC(=O)NCCc1ccccn1)C[C@@H]2C(=O)N1CCN(C(=O)c2ccco2)CC1 (some centres undefined)	none
COc1ccccc1OCCn1cc(C(=O)c2ccco2)c2ccccc21	CHO-K1 Ca ag 19.7
Cc1cc(/C=N/Nc2ncnc(N)c2[N+](=O)[O-])c(C)n1-c1ccccc1	OX1R antag-2 51.2
COc1ccc(CCNC(=O)c2cc3c(=O)n4ccccc4nc3n(CC3CCCO3)c2=N)cc1 (centres undefined)	none (no result: CHO parental Ca, OX1R antag-1, OX1R antag-2)
CNC(C)C#Cc1ccc2oc3cccc(OC)c3c(=O)c2c1 (centres undefined)	OX1R antag-2 48
COc1ccc(-c2nn(C)c(=O)[nH]2)cc1	none
O=C1Nc2ccc(Br)cc2/C1=C/C(=O)c1ccccc1	none (no result: CHO parental Ca, OX1R antag-1, OX1R antag-2)
COc1ccc(N/N=C(\C#N)C(=N)SCc2ccccc2)cc1	CHO-K1 Ca ag 18 (no result: CHO parental Ca, OX1R antag-1, OX1R antag-2)
O=C(c1cc(COc2ccc(F)cc2Cl)on1)N1CCCC(OCc2cccnc2)C1 (centres undefined)	none
CCn1c(SCC(=O)NCc2ccc3c(c2)OCO3)nnc1-c1cccs1	none
O=C(C1CC(=O)N(c2ccc3c(c2)OCCO3)C1)N1CCCC(C(F)(F)F)C1 (centres undefined)	none
Cc1cc(C)c(S(=O)(=O)c2cccc(Cl)c2)c(=O)[nH]1	none
Cc1cc(NC(=O)Nc2ccccc2F)ccc1Br	CHO-K1 Ca antag 24.7
COc1ccc(S(=O)(=O)N2CCOCC2)cc1NS(=O)(=O)c1ccc(F)c(F)c1	none
COc1ccc(C)cc1NC(=O)C1CCCCN1S(=O)(=O)c1ccccc1 (centres undefined)	OX1R antag-2 65.9
O=C1/C(=C/c2ccc(N3CCCC3)cc2)NC(=S)N1C1CC1	CHO parental Ca 58, CHO-K1 Ca ag 56, CHO-K1 Ca antag 45, OX1R antag-1 106
CCN(c1ccc(NC(=O)c2ccc(Cl)nc2)cc1)C(C)C	none
O=S(=O)(c1ccc2c(c1)CCCN2)N1CCCCC1	none
CCN1CCN(c2cc(C)c3cc(NC(=O)Cc4ccc(OC)c(OC)c4)ccc3n2)CC1	CHO-K1 Ca antag 28
O=C(Nc1cccc(Cl)c1)Nc1nc(-c2ccccc2)cs1	CHO parental Ca 37
O=C(CN1CCOCC1)NN=Cc1ccc([N+](=O)[O-])o1	none (no result: CHO parental Ca, OX1R antag-1, OX1R antag-2)
COc1ccc(OC)c(NC(=O)Cn2cc(C(=O)c3ccco3)c3ccccc32)c1	none
CCn1cc([N+](=O)[O-])c(C(=O)N2N=C(c3ccc(O)c(OC)c3)CC2c2ccccc2O)n1 (centres undefined)	none
CCC(=O)Nc1ccc2c(c1)C(=O)c1ccccc1C2=O	OX1R antag-2 37
Cc1nc2ccc(NC(=S)NC3CC3)cc2nc1C	CHO-K1 Ca antag 27
COc1ccc(NC(=O)c2cccnc2)c(OC)c1	CHO-K1 Ca antag 27
c1ccc(N2CCN(c3nc4ccccc4n4cnnc34)CC2)cc1	none
Oc1c(Br)cc(/C=N/NC(=S)NCc2ccco2)cc1Br	OX1R antag-2 37
O=C(COC(=O)c1cc(S(=O)(=O)N2CCCC2)ccc1O)Nc1ccc(SC(F)F)cc1	CHO-K1 Ca ag 15.2
O=C(CN1C(=O)NC2(CCCCCCC2)C1=O)Nc1ccc(OC(F)F)cc1	none
CCOC(=O)c1nnc(-c2cccs2)nc1Oc1ccccc1C(=O)OC	none
Cc1nc2c(ccc3nc(NC(=O)c4ccc5c(c4)OCCO5)sc32)s1	OX1R antag-2 64
O=C(Nc1ccccn1)c1ccc([N+](=O)[O-])o1	OX1R antag-2 72.3
O=C(CNC(=O)Cc1ccc(Cl)cc1)NCc1ccco1	none
Cc1ccccc1CN1[C@@H](CC2CCCCC2)COCCS1(=O)=O	OX1R antag-2 68
COc1cc(C(=S)N2CCOCC2)cc(OC)c1OC(=O)c1ccccc1[N+](=O)[O-]	OX1R antag-2 33.5
COCCNC(=S)N(CCCO)Cc1cc2cc3c(cc2[nH]c1=O)OCCO3	CHO-K1 Ca antag 25.9
CCN(CC)C(=O)C1=C(C)N(Cc2ccccc2)C(=O)C(CC(=O)NCC2CCCCC2)C1 (centres undefined)	none (no result: CHO parental Ca, OX1R antag-1, OX1R antag-2)
CCn1c2ccccc2c(=O)c2ccccc21	OX1R antag-2 66.5
O=C(NCc1cccnc1)/C(=C/c1ccc(-c2cccc(C(F)(F)F)c2)o1)NC(=O)c1ccccc1	none
CCc1c(O)nc(SCC(=O)N2CCc3cc(OC)c(OC)cc3[C@@H]2C)[nH]c1=O	none
CC(C)(Oc1ccc(Cl)cc1)C(=O)Nc1ccncc1	CHO parental Ca 37
CCc1cc(=O)oc2c(CNCc3ccc(OC)cc3OC)c(O)c(Cl)cc12	none
Cc1sc2ncnc(N3CCN(S(=O)(=O)c4ccc(C(C)(C)C)cc4)CC3)c2c1C	CHO parental Ca 51
O=C(/C=C/c1cccc([N+](=O)[O-])c1)Nc1cc(C(=O)O)cc(C(=O)O)c1	OX1R antag-2 62.1
CCn1c(SCC(=O)NCc2ccc(F)cc2)nc2c(c1=O)SC(C)C2 (centres undefined)	none
COc1ccc(OC)c(C(=O)NC2CCSc3ccccc32)c1 (centres undefined)	OX1R antag-2 47
Cc1ccc(C)c(S(=O)(=O)N2CCCC2CNC(=O)c2ccc([N+](=O)[O-])cc2)c1 (centres undefined)	OX1R antag-2 54
O=C1C=C(Nc2ccccc2O)c2ccccc2C1=O	OX1R antag-2 58
COC(=O)c1ccc(S(=O)(=O)N2Cc3ccccc3C2)cc1	none
Cc1ccc(C(=O)N2CCN(Cc3ccccc3)CC2)o1	none
CC(C)(C)NC(=O)COC(=O)CNC(=O)c1cc(Cl)cc([N+](=O)[O-])c1	none

Screens (PubChem)
